Activity calls are given as the source filed them.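 How the source made its calls, unless noted: active means Her2 level under about 52% in both replicate screens, with viability over 70% of control (limit read from the data); inconclusive means Her2 under the limit in one screen only, or viability under 70%; inactive means Her2 level above the set limit.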
How the values were obtained:
[1] = reducers of endogenous Her2 protein level, primary screen, SKBR3 breast tumor cells, AlphaScreen, ATP viability (AID 461); conditions: 18-24 h, measured here: SKBR3 viability, ATP luminescence, at 10 µM;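 on Her2 level: lower value means less Her2 protein in the cells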;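 on viability: percent of carrier control wells set as 100% viability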
[2] = target: Receptor tyrosine-protein kinase erbB-2 (Homo sapiens) (UniProt P04626); experiment: as above; conditions: 18-24 h, at 10 µM, stronger effect = lower value
Chain of Receptor tyrosine-protein kinase erbB-2 (Homo sapiens) (P04626 whole entry, looked up): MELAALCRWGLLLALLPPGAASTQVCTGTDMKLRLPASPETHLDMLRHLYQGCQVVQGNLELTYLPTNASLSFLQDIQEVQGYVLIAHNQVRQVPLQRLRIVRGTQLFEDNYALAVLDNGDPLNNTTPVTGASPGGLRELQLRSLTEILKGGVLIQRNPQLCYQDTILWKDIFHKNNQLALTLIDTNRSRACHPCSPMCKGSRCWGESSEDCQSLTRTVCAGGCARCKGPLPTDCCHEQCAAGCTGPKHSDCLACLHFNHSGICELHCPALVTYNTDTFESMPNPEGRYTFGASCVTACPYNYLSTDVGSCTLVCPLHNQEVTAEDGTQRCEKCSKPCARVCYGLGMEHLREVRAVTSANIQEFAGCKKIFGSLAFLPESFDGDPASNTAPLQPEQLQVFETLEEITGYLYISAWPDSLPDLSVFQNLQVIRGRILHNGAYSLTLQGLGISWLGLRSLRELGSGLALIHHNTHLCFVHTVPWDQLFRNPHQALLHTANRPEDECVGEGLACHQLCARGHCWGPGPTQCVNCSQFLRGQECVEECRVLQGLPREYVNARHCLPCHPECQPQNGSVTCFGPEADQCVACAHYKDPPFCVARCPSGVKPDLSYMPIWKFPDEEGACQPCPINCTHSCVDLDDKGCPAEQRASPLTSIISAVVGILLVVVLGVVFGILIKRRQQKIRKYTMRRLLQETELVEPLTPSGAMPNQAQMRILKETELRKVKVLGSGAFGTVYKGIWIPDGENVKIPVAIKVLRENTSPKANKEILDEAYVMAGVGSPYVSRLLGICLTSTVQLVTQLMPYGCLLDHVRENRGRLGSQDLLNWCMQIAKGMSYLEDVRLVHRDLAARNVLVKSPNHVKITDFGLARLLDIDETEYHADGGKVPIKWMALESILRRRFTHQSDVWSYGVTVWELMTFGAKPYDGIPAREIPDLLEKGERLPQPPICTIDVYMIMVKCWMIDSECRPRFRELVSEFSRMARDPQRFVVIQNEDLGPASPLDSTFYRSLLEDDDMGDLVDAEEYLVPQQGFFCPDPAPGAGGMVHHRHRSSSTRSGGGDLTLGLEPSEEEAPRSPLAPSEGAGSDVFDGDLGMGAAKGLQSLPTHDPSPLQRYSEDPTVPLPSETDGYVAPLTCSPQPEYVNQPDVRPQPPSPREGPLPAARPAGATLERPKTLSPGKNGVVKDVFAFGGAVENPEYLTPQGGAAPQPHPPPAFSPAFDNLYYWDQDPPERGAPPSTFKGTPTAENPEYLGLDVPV

[3] = SK-BR-3 cell growth inhibitors, pilot screen, 24 h, human (AID 572;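 active means viability at or below 10% of carrier control in both of two separate runs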;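 further: compound exposure lasted between 18 and 24 h rather than exactly 24 h; 100% = carrier-treated control wells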); conditions: SK-BR-3 viability, CellTiter-Glo luminescence, at 10 µM, stronger effect = lower value
[4] = HUVEC growth inhibition – cell-based, human, primary screen (AID 575;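 active means viability at or below 30% in both replicate assays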;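 further: 100% = median of untreated cell wells with 0.1% DMSO on each plate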); conditions: HUVEC proliferation, CellTiter-Glo luminescence, 72 h; at 10 µM; stronger effect = lower value
In short: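 Test system – primary HUVEC, no more than 12 passages · Dosing – one dose, 10 µM final, 0.1% DMSO · Times – 72 h treatment at 37 °C · Measured by – ATP-based CellTiter-Glo luminescent read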

[5] = growth inhibitors of H69AR lung tumor, primary screen, human, duplicate replicates (AID 580;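 active means viability at or under a set limit in both replicates, limit being median viability minus 3 SD, cut at about 48% in these data, passing the limit was not always enough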;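 further: 100% = mean luminescence of untreated wells and 0% = no signal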); conditions: H69AR lung tumor cells viability, ATP luminescence, 72 h; at 10 µM; stronger effect = lower value
[6] = reversal of MRP1-mediated doxorubicin resistance, pilot screen, H69AR cells, doxorubicin co-treatment (AID 601;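 active means viability loss from added drug above about 55%, and viability with drug at most 40%, in both replicates, limit read from the data, passing the limit was not always enough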); conditions: CellTiter-Glo, 72 h, at 10 µM; for differential viability (reversal): stronger effect = higher value
[7] = 384-well plate pilot, post-Golgi transport modulator project, inhibition of yeast transport mutant growth (AID 636; in the data active means inhibition above about 31%); conditions: absorbance 615 nm, about 18 h, stronger effect = higher value
[8] = growth suppression of yeast trafficking mutant, preliminary HTS, modulators of trafficking downstream of Golgi apparatus project, 1536-format plate, OD 615 nm (AID 637; in the data active means inhibition above about 30%); conditions: yeast transport mutant growth, absorbance 615 nm, 18 h; stronger effect = higher value
[9] = H69AR cells + 2 uM doxorubicin, measured here: viability with 2 uM doxorubicin, stronger effect = lower value
[10] = H69AR cells, compound alone cytotoxicity

SMILES	viability [1] [%]	Her2 level [2]	viability [3]	viability [4]	viability [5]	differential viability (reversal) ([6]; H69AR cells + 2 uM doxorubicin)	viability [6, 9] [%]	viability [6, 10] [%]	inhibition [7]	inhibition [8]
O=C(NCC(c1cccnc1)N1CCN(c2ccc(F)cc2)CC1)c1ccc(F)cc1 (stereo not given)	90	86.5% (inactive)	90% (inactive)	103% (inactive)	92.7% (inactive)	1.7% (inactive)	91	92.7	-3.11% (inactive)	8.25% (inactive)
CC(C)=CCCC(C)N(C=O)C(C)CCC=C(C)C (stereo not given)	84.5	94% (inactive)	84.5% (inactive)	76.3% (inactive)	87.8% (inactive)	7.05% (inactive)	80.7	87.8	-0.68% (inactive)	-2.7% (inactive)
Cc1ccc2cc(CN(CC3CCCO3)S(=O)(=O)c3ccc4c(c3)OCCO4)c(=O)[nH]c2c1C (stereo not given)	86.5	80% (inactive)	86.5% (inactive)	84.1% (inactive)	86.1% (inactive)	3.25% (inactive)	82.9	86.1	-5.07% (inactive)	-6.03% (inactive)
O=C(CSc1nnnn1-c1ccccc1)c1cc2ccccc2oc1=O	95.5	102% (inactive)	95.5% (inactive)	86.5% (inactive)	74.2% (inactive)	-4.18% (inactive)	78.3	74.2	-6.62% (inactive)	-6.83% (inactive)
Nc1nnnn1/N=C/c1ccccc1OCc1ccccc1	118	96.5% (inactive)	118% (inactive)	78.9% (inactive)	95.3% (inactive)	8.29% (inactive)	87	95.3	-4.13% (inactive)	2.42% (inactive)
CN(c1ccccc1)S(=O)(=O)c1ccc(C(=O)OCC(=O)NCc2ccco2)cc1	95.5	112% (inactive)	95.5% (inactive)	88.5% (inactive)	74.4% (inactive)	-10.4% (inactive)	84.8	74.4	2.03% (inactive)	16.4% (inactive)
O=C(C1CCN(S(=O)(=O)N2CCC3(CC2)OCCO3)CC1)N1CCOCC1	98	114% (inactive)	98% (inactive)	99.4% (inactive)	94.1% (inactive)	3.86% (inactive)	90.3	94.1	0.92% (inactive)	7.38% (inactive)
O=C(Nc1cccnc1)c1noc2c1CCCCC2	110	90% (inactive)	110% (inactive)	105% (inactive)	87.3% (inactive)	-2.86% (inactive)	90.2	87.3	-0.66% (inactive)	9.5% (inactive)
Cc1ccc(/C(O)=C2\C(=O)C(=O)N(CCCN(C)C)C2c2ccccn2)cc1 (stereo not given)	101	93% (inactive)	101% (inactive)	118% (inactive)	104% (inactive)	-4.14% (inactive)	108	104	-1.84% (inactive)	4.43% (inactive)
O=c1[nH]c(SCc2ccccc2Cl)nc2c1CCCC2	100	75.5% (inactive)	100% (inactive)	65.4% (inactive)	89.5% (inactive)	-3.21% (inactive)	92.7	89.5	-5.13% (inactive)	0.17% (inactive)
O=C1CSC(c2cccc(F)c2)N1c1ccccc1F (stereo not given)	86	102% (inactive)	86% (inactive)	98.8% (inactive)	97.5% (inactive)	9.31% (inactive)	88.2	97.5	-4.87% (inactive)	7.38% (inactive)
Cc1cccc(Nc2nc(N)nc(CN3CCC(C(N)=O)CC3)n2)c1C	89	89% (inactive)	89% (inactive)	105% (inactive)	98.1% (inactive)	12.8% (inactive)	85.2	98.1	-5.58% (inactive)	-3.49% (inactive)
Cc1noc(C)c1CSc1nnc2n(-c3ccccc3)c(=O)c3ccccc3n12	72.5	75.5% (inactive)	72.5% (inactive)	105% (inactive)	81.7% (inactive)	-18.9% (inactive)	101	81.7	2.31% (inactive)	-5.83% (inactive)
Cc1nn(C)cc1NC(=O)CCSc1nc(-c2ccco2)cc(C(F)(F)F)n1	90.5	104% (inactive)	90.5% (inactive)	102% (inactive)	87.3% (inactive)	5.31% (inactive)	81.9	87.3	-4.4% (inactive)	23.9% (inactive)
O=c1oc2ccccc2n1CCn1c2ccccc2c2nc3ccccc3nc21	85	96% (inactive)	85% (inactive)	53.2% (inactive)	34.2% (active)	-3.67% (inactive)	37.8	34.2	-1.05% (inactive)	-3.71% (inactive)
COc1ccc2c(CC(=O)Nc3ccc(OC)c(NS(=O)(=O)c4ccc(F)cc4)c3)coc2c1	88	85% (inactive)	88% (inactive)	70.2% (inactive)	86.3% (inactive)	-1.86% (inactive)	88.1	86.3	-2.18% (inactive)	-0.33% (inactive)
Cc1cc(C(=O)COC(=O)C2COc3ccccc3O2)c(C)n1CC1CCCO1 (stereo not given)	82	100% (inactive)	82% (inactive)	99.4% (inactive)	94% (inactive)	0.315% (inactive)	93.6	94	-0.38% (inactive)	-4.5% (inactive)
Cc1ccc(C(c2sc3nc(C)nn3c2O)N2CC(C)OC(C)C2)cc1 (stereo not given)	97	93% (inactive)	97% (inactive)	104% (inactive)	101% (inactive)	11.1% (inactive)	90.2	101	-1.17% (inactive)	0.49% (inactive)
COCCN1C(=O)C(=O)/C(=C(/O)c2ccc(OC(C)C)cc2)C1c1cccnc1 (stereo not given)	94.5	86.5% (inactive)	94.5% (inactive)	89.7% (inactive)	92.6% (inactive)	5.24% (inactive)	87.4	92.6	-3.55% (inactive)	3.33% (inactive)
CC(C)C(c1nnnn1CC1CCCO1)N1CCN(Cc2ccc3c(c2)OCO3)CC1 (stereo not given)	102	82.5% (inactive)	102% (inactive)	113% (inactive)	95.3% (inactive)	4.93% (inactive)	90.3	95.3	-6.44% (inactive)	-3.97% (inactive)
Cc1cc2c(cc1C)C(=O)NC(C)(C)C2	104	98% (inactive)	104% (inactive)	79.4% (inactive)	95.2% (inactive)	-13.8% (inactive)	109	95.2	-2.7% (inactive)	-1.15% (inactive)
COc1ccc(N2CCN(c3ccc(NC(=O)C4CCCCC4)cc3C#N)CC2)cc1	98	84% (inactive)	98% (inactive)	78.6% (inactive)	93% (inactive)	2.67% (inactive)	90.4	93	-1.76% (inactive)	-2.22% (inactive)
Cc1cc(C)nc(N2CCC(C(=O)NC3CCCCCC3)CC2)n1	92.5	99% (inactive)	92.5% (inactive)	111% (inactive)	96.1% (inactive)	1.6% (inactive)	94.5	96.1	-4.8% (inactive)	1.13% (inactive)
CCN1CCN(S(=O)(=O)Cc2ccccc2)CC1	116	114% (inactive)	116% (inactive)	105% (inactive)	91.4% (inactive)	-0.695% (inactive)	92.1	91.4	1.62% (inactive)	12.9% (inactive)
Cc1cc(C)n(CC(=O)n2c3c(c4ccccc42)CCCC3)n1	116	117% (inactive)	116% (inactive)	75.3% (inactive)	74.4% (inactive)	-6.97% (inactive)	81.4	74.4	-5.53% (inactive)	3.77% (inactive)
CCCN(CCC)C(=O)CSc1nc2ccccc2c(=O)n1C1CCCC1	136	60.5% (inactive)	136% (inactive)	87.2% (inactive)	66.7% (inactive)	10.4% (inactive)	56.3	66.7	-3.68% (inactive)	-2.54% (inactive)
COCCNC(=O)C(c1cccc(OC)c1)N(Cc1cccs1)C(=O)Cn1nnc2ccccc21 (stereo not given)	110	82% (inactive)	110% (inactive)	105% (inactive)	99.2% (inactive)	4.64% (inactive)	94.5	99.2	-3.6% (inactive)	1.48% (inactive)
Cc1ccccc1CSCC(=O)c1c(N)n(C)c(=O)n(C)c1=O	86.5	86.5% (inactive)	86.5% (inactive)	106% (inactive)	93.5% (inactive)	-2.12% (inactive)	95.6	93.5	-2.37% (inactive)	-2.22% (inactive)
